Measurements published in ChEMBL document CHEMBL5058577, “EUbOPEN Chemogenomics Library 2 (Multiplex)” (2022).

Tested on: HEK-293T
Test: Multiplex assay against HEK293T
Type: toxicity, cell-based
Settings: human
How it was run: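 Compound was added to live cells that had been stained at seeding with Hoechst33342, BioTracker Green Microtubule Cytoskeleton Dye, MitoTracker Red and Annexin V Alexa Fluor 680, and imaging followed on a CQ1 microscope at 37°C and 5% CO2. CellPathfinder machine-learning gating divided cells into Hoechst high-intensity objects or normal cells, normal cells into healthy, pyknosed or fragmented nuclei, and pyknosed cells into mitotic or apoptotic. Tubulin, mitochondrial-mass and membrane-permeability phenotypes are per cents of healthy-nucleus cells.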

[1] = 12 h, 1 µM, compound concentration 1 uM, replicate 1
[2] = 12 h, 1 µM, compound concentration 1 uM, replicate 2
[3] = 12 h, 10 µM, compound concentration 10 uM, replicate 1
[4] = 12 h, 10 µM, compound concentration 10 uM, replicate 2
[5] = 24 h, 1 µM, compound concentration 1 uM, replicate 1
[6] = 24 h, 1 µM, compound concentration 1 uM, replicate 2
[7] = 24 h, 10 µM, compound concentration 10 uM, replicate 1
[8] = 24 h, 10 µM, compound concentration 10 uM, replicate 2
[9] = 48 h, 1 µM, compound concentration 1 uM, replicate 1
[10] = 48 h, 1 µM, compound concentration 1 uM, replicate 2
[11] = 48 h, 10 µM, compound concentration 10 uM, replicate 1
[12] = 48 h, 10 µM, compound concentration 10 uM, replicate 2

For COc1cc(NC(=O)CCN2CCC(OC(=O)Nc3ccccc3-c3ccccc3)CC2)c(Cl)cc1CNC[C@H](O)c1ccc(O)c2[nH]c(=O)ccc12 [BATEFENTEROL], the “Population Apoptotic (%)” value [1] was 42%, the “Population Fragmented Nuclei (%)” value [1] was 4% and the “Population Healthy Nuclei (%)” value [1] was 81%. The “Population Hoechst High Intensity Objects (%)” value [1] was 7%, the “Population Membrane Permeable-Phenotype (%)” value [1] was 0% and the “Population Mitochondria Different-Phenotype (%)” value [1] was 65%. For the same molecule, the “Population Mitotic Cells (%)” value [1] was 57%, the “Population Normal (%)” value [1] was 92% and the “Population Pyknosed Nuclei (%)” value [1] was 14%. For the same molecule, the “Population Tubulin-Different-Phenotype (%)” value [1] was 44%, the “Total Cell Count” value [1] was 420 and the “Population Apoptotic (%)” value [2] was 47%. For the same molecule, the “Population Fragmented Nuclei (%)” value [2] was 3%, the “Population Healthy Nuclei (%)” value [2] was 78% and the “Population Hoechst High Intensity Objects (%)” value [2] was 8%. For the same molecule, the “Population Mitochondria Different-Phenotype (%)” value [2] was 84%, the “Population Mitotic Cells (%)” value [2] was 52% and the “Population Normal (%)” value [2] was 91%. The “Population Pyknosed Nuclei (%)” value [2] was 17%, the “Population Tubulin-Different-Phenotype (%)” value [2] was 41% and the “Total Cell Count” value [2] was 285. For the same molecule, the “Population Apoptotic (%)” value [3] was 100%, the “Population Fragmented Nuclei (%)” value [3] was 90% and the “Population Healthy Nuclei (%)” value [3] was 0%. For the same molecule, the “Population Hoechst High Intensity Objects (%)” value [3] was 31%, the “Population Membrane Permeable-Phenotype (%)” value [3] was 0% and the “Population Mitochondria Different-Phenotype (%)” value [3] was 0%. The “Population Mitotic Cells (%)” value [3] was 0%, the “Population Normal (%)” value [3] was 68% and the “Population Pyknosed Nuclei (%)” value [3] was 9%. For the same molecule, the “Population Tubulin-Different-Phenotype (%)” value [3] was 0%, the “Total Cell Count” value [3] was 16 and the “Population Apoptotic (%)” value [4] was 52%. The “Population Fragmented Nuclei (%)” value [4] was 5%, the “Population Healthy Nuclei (%)” value [4] was 72% and the “Population Hoechst High Intensity Objects (%)” value [4] was 11%. The “Population Membrane Permeable-Phenotype (%)” value [4] was 1%, the “Population Mitochondria Different-Phenotype (%)” value [4] was 87% and the “Population Mitotic Cells (%)” value [4] was 47%. The “Population Normal (%)” value [4] was 88%, the “Population Pyknosed Nuclei (%)” value [4] was 22% and the “Population Tubulin-Different-Phenotype (%)” value [4] was 67%. For the same molecule, the “Total Cell Count” value [4] was 303, the “Population Apoptotic (%)” value [5] was 44% and the “Population Fragmented Nuclei (%)” value [5] was 9%. The “Population Healthy Nuclei (%)” value [5] was 77%, the “Population Hoechst High Intensity Objects (%)” value [5] was 5% and the “Population Membrane Permeable-Phenotype (%)” value [5] was 0%. The “Population Mitochondria Different-Phenotype (%)” value [5] was 59%, the “Population Mitotic Cells (%)” value [5] was 55% and the “Population Normal (%)” value [5] was 94%. The “Population Pyknosed Nuclei (%)” value [5] was 12%, the “Population Tubulin-Different-Phenotype (%)” value [5] was 35% and the “Total Cell Count” value [5] was 527. For the same molecule, the “Population Apoptotic (%)” value [6] was 41%, the “Population Fragmented Nuclei (%)” value [6] was 7% and the “Population Healthy Nuclei (%)” value [6] was 82%. The “Population Hoechst High Intensity Objects (%)” value [6] was 8%, the “Population Mitochondria Different-Phenotype (%)” value [6] was 65% and the “Population Mitotic Cells (%)” value [6] was 58%. The “Population Normal (%)” value [6] was 91%, the “Population Pyknosed Nuclei (%)” value [6] was 9% and the “Population Tubulin-Different-Phenotype (%)” value [6] was 27%. The “Total Cell Count” value [6] was 403, the “Population Apoptotic (%)” value [7] was 0% and the “Population Fragmented Nuclei (%)” value [7] was 87%. For the same molecule, the “Population Healthy Nuclei (%)” value [7] was 12%, the “Population Hoechst High Intensity Objects (%)” value [7] was 33% and the “Population Membrane Permeable-Phenotype (%)” value [7] was 0%. For the same molecule, the “Population Mitochondria Different-Phenotype (%)” value [7] was 100%, the “Population Mitotic Cells (%)” value [7] was 0% and the “Population Normal (%)” value [7] was 66%. The “Population Pyknosed Nuclei (%)” value [7] was 0%, the “Population Tubulin-Different-Phenotype (%)” value [7] was 100% and the “Total Cell Count” value [7] was 12. The “Population Apoptotic (%)” value [8] was 56%, the “Population Fragmented Nuclei (%)” value [8] was 6% and the “Population Healthy Nuclei (%)” value [8] was 73%. For the same molecule, the “Population Hoechst High Intensity Objects (%)” value [8] was 7%, the “Population Mitochondria Different-Phenotype (%)” value [8] was 89% and the “Population Mitotic Cells (%)” value [8] was 43%. The “Population Normal (%)” value [8] was 93%, the “Population Pyknosed Nuclei (%)” value [8] was 19% and the “Population Tubulin-Different-Phenotype (%)” value [8] was 78%. The “Total Cell Count” value [8] was 357, the “Population Apoptotic (%)” value [9] was 35% and the “Population Fragmented Nuclei (%)” value [9] was 15%. The “Population Healthy Nuclei (%)” value [9] was 75%, the “Population Hoechst High Intensity Objects (%)” value [9] was 3% and the “Population Membrane Permeable-Phenotype (%)” value [9] was 0%. For the same molecule, the “Population Mitochondria Different-Phenotype (%)” value [9] was 36%, the “Population Mitotic Cells (%)” value [9] was 65% and the “Population Normal (%)” value [9] was 96%. For the same molecule, the “Population Pyknosed Nuclei (%)” value [9] was 8%, the “Population Tubulin-Different-Phenotype (%)” value [9] was 17% and the “Total Cell Count” value [9] was 744. The “Population Apoptotic (%)” value [10] was 51%, the “Population Fragmented Nuclei (%)” value [10] was 13% and the “Population Healthy Nuclei (%)” value [10] was 79%. The “Population Mitochondria Different-Phenotype (%)” value [10] was 42%, the “Population Mitotic Cells (%)” value [10] was 48% and the “Population Pyknosed Nuclei (%)” value [10] was 6%. For the same molecule, the “Total Cell Count” value [10] was 547, the “Population Apoptotic (%)” value [11] was 100% and the “Population Fragmented Nuclei (%)” value [11] was 58%. For the same molecule, the “Population Healthy Nuclei (%)” value [11] was 25%, the “Population Hoechst High Intensity Objects (%)” value [11] was 7% and the “Population Membrane Permeable-Phenotype (%)” value [11] was 0%. For the same molecule, the “Population Mitochondria Different-Phenotype (%)” value [11] was 66%, the “Population Mitotic Cells (%)” value [11] was 0% and the “Population Normal (%)” value [11] was 92%. For the same molecule, the “Population Pyknosed Nuclei (%)” value [11] was 16%, the “Population Tubulin-Different-Phenotype (%)” value [11] was 66% and the “Total Cell Count” value [11] was 13. For the same molecule, the “Population Apoptotic (%)” value [12] was 57%, the “Population Fragmented Nuclei (%)” value [12] was 11% and the “Population Healthy Nuclei (%)” value [12] was 76%. For the same molecule, the “Population Mitochondria Different-Phenotype (%)” value [12] was 76%, the “Population Mitotic Cells (%)” value [12] was 42% and the “Population Pyknosed Nuclei (%)” value [12] was 11%. The “Population Tubulin-Different-Phenotype (%)” value [12] was 74% and the “Total Cell Count” value [12] was 427.
